Measurements from different studies.
Each line is one published result; the experiments were not run side by side.

With `CCCCn1cnc2ccc(-c3ccc(NC(=O)Nc4ccc(OC)cc4)nc3)cc2c1=O` the IC50 was greater than 10000 nM (NCI-H1975; cell growth or viability, CCK-8; 72 h).
The inhibition of `NCC(=O)Nc1ccccc1/N=c1\cc(-c2ccc3c(c2)OCO3)oc2ccccc12` is reported as 1.26% (NCI-H1975; cell growth or viability, CCK-8; 1 µM).
The IC50 of `Cc1ccc(C(=O)Nc2ccc(-c3ccc4ncn(Cc5ccccc5)c(=O)c4c3)cn2)cc1` is reported as greater than 10000 nM (NCI-H1975; cell growth or viability, CCK-8; 72 h).
With `COc1cccc(NC(=O)Nc2nc3cc(-c4ccc5ncn(CCC6CCCCC6)c(=O)c5c4)ccc3s2)c1` the IC50 was greater than 20000 nM (NCI-H1975; cell growth or viability, MTT; 72 h).
`C[C@H](N)C(=O)Nc1ccccc1/N=c1\cc(-c2ccc3c(c2)OCCO3)oc2c([N+](=O)[O-])cccc12` has an inhibition of 1.15% (NCI-H1975; cell growth or viability, CCK-8; 1 µM).
The IC50 of `CCNC(=O)Nc1nc2cc(-c3ccc4ncn(Cc5ccccc5)c(=O)c4c3)ccc2s1` is reported as 9890 nM (NCI-H1975; cell growth or viability, MTT; 72 h).
With `NCC(=O)Nc1ccccc1/N=c1\cc(-c2ccc3c(c2)OCO3)oc2c(N)cccc12` the inhibition was 4.64% (NCI-H1975; cell growth or viability, CCK-8; 1 µM).
`COc1cccc(NC(=O)Nc2nc3cc(-c4ccc5ncn(Cc6ccccc6)c(=O)c5c4)ccc3s2)c1` has an IC50 of greater than 20000 nM (NCI-H1975; cell growth or viability, MTT; 72 h).
With `Nc1nc2c(ncn2COCCO)c(=O)[nH]1` the IC50 was 160 nM (Human alphaherpesvirus 2; viral replication, inhibitor, qPCR; BEAS-2B).
With `COCCC(=O)Nc1ccccc1/N=c1\cc(-c2ccc3c(c2)OCO3)oc2ccccc12` the inhibition was 3.84% (NCI-H1975; cell growth or viability, CCK-8; 1 µM).
The IC50 of `CCCn1cnc2ccc(-c3ccc(NC(=O)CC(C)CC)nc3)cc2c1=O` (stereo not shown) is reported as 1350 nM (NCI-H1975; cell growth or viability, CCK-8; 72 h).
The IC50 of `COc1cccc(NC(=O)Nc2nc3cc(-c4ccc5ncn(CCN6CCOCC6)c(=O)c5c4)ccc3s2)c1` is reported as greater than 20000 nM (NCI-H1975; cell growth or viability, MTT; 72 h).
The IC50 of `CCCCn1cnc2ccc(-c3ccc(NC(=O)C4CCCCC4)nc3)cc2c1=O` is reported as 1600 nM (NCI-H1975; cell growth or viability, CCK-8; 72 h).
With `c1ccc(Oc2ccc(Nc3c4c(nc5ccccc35)CCC4)cc2)cc1` the IC50 was 1090 nM (Leishmania amazonensis; parasite growth, MTT; promastigote).
The IC50 of `CCCCn1cnc2ccc(-c3ccc(NC(=O)CCC)nc3)cc2c1=O` is reported as 1270 nM (NCI-H1975; cell growth or viability, CCK-8; 72 h).
For `NCCCCC(=O)Nc1ccccc1/N=c1\cc(-c2ccc3c(c2)OCO3)oc2ccccc12`, the inhibition was -2.12% (NCI-H1975; cell growth or viability, CCK-8; 1 µM).
